In brackets after ≈: the same amount, converted by molar mass.
How the values were obtained:
[1] = molecular target: T1, Lanosterol 14-alpha demethylase (Candida albicans (strain SC5314 / ATCC MYA-2876) (Yeast), UniProt P10613); assay: Inhibition of CYP51 in Candida albicans ATCC SC5314 assessed as 4,4-dimethyl zymosterol content at 2 ug/ml by GS-MS analysis relative to total sterols; parameters: scale not given: the % may be the effect or the level left
Outline: (§1)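 C. albicans SC5314 cells exposed to drug at 0.03125–8 µg/mL alongside untreated and fluconazole-treated cells; sterols extracted and analysed by GC-MS with cholesterol as internal standard; each sterol expressed as percent of total sterols.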

[2] = molecular target: T1, Lanosterol 14-alpha demethylase; assay: Inhibition of CYP51 in Candida albicans ATCC SC5314 assessed as lanosterol content at 2 ug/ml by GS-MS analysis relative to total sterols; parameters: scale not given: the % may be the effect or the level left; conditions: at 2 µg/mL
[3] = molecular target: T1, Lanosterol 14-alpha demethylase; assay: Inhibition of CYP51 in Candida albicans ATCC SC5314 assessed as ergosterol content at 0.125 ug/ml by GS-MS analysis relative to total sterols (reference value: 98.7%); parameters: scale not given: the % may be the effect or the level left
[4] = molecular target: T1, Lanosterol 14-alpha demethylase; assay: Inhibition of CYP51 in Candida albicans ATCC SC5314 assessed as eburicol content at 8 ug/ml by GS-MS analysis relative to total sterols (reference value: 0.4%); parameters: scale not given: the % may be the effect or the level left; conditions: at 8 µg/mL
[5] = molecular target: T1, Lanosterol 14-alpha demethylase; assay: Inhibition of CYP51 in Candida albicans ATCC SC5314 assessed as ergosterol content at 0.03125 ug/ml by GS-MS analysis relative to total sterols (reference value: 98.7%); parameters: scale not given: the % may be the effect or the level left
[6] = molecular target: T1, Lanosterol 14-alpha demethylase; assay: Inhibition of CYP51 in Candida albicans ATCC SC5314 assessed as obtusifoliol content at 2 ug/ml by GS-MS analysis relative to total sterols (reference value: 0.6%); parameters: scale not given: the % may be the effect or the level left; conditions: at 2 µg/mL
[7] = molecular target: T1, Lanosterol 14-alpha demethylase; assay: Inhibition of CYP51 in Candida albicans ATCC SC5314 assessed as eburicol content at 0.03125 ug/ml by GS-MS analysis relative to total sterols (reference value: 0.4%); parameters: scale not given: the % may be the effect or the level left
[8] = molecular target: T1, Lanosterol 14-alpha demethylase; assay: Inhibition of CYP51 in Candida albicans ATCC SC5314 assessed as increase in eburicol content by GS-MS analysis
[9] = molecular target: T1, Lanosterol 14-alpha demethylase; assay: Inhibition of CYP51 in Candida albicans ATCC SC5314 assessed as eburicol content at 0.125 ug/ml by GS-MS analysis relative to total sterols (reference value: 0.4%); parameters: scale not given: the % may be the effect or the level left
Cryptococcus neoformans = assay: Antifungal activity against Cryptococcus neoformans cgmcc 2.3161 by broth microdilution method; type: functional
Outline: (§2)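 Serial twofold-style dilution in growth medium per NCCLS broth microdilution guidelines. Compounds dissolved in DMSO before dilution. Fluconazole and itraconazole served as positive controls. MIC was read as the lowest concentration that prevents visible fungal growth.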

[10] = molecular target: T1, Lanosterol 14-alpha demethylase; assay: Inhibition of CYP51 in Candida albicans ATCC SC5314 assessed as ergosterol content at 8 ug/ml by GS-MS analysis relative to total sterols (reference value: 98.7%); parameters: scale not given: the % may be the effect or the level left; conditions: at 8 µg/mL
Candida albicans [11] = assay: Antifungal activity against fluconazole-resistant Candida albicans strain 100 by broth microdilution method; type: functional
Outline: (§3)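 Broth serial dilution in 96-well plates per NCCLS guidelines; compounds dissolved in DMSO and serially diluted into growth medium; MIC taken as lowest concentration inhibiting visible fungal growth. Fluconazole-resistant clinical C. albicans isolates 100 and 103; fluconazole and itraconazole as positive controls.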

[12] = molecular target: T1, Lanosterol 14-alpha demethylase; assay: Inhibition of CYP51 in Candida albicans ATCC SC5314 assessed as ergosterol content at 0.5 ug/ml by GS-MS analysis relative to total sterols (reference value: 98.7%); parameters: scale not given: the % may be the effect or the level left; conditions: at 0.5 µg/mL
[13] = molecular target: T1, Lanosterol 14-alpha demethylase; assay: Inhibition of CYP51 in Candida albicans ATCC SC5314 assessed as lanosterol content at 8 ug/ml by GS-MS analysis relative to total sterols; parameters: scale not given: the % may be the effect or the level left; conditions: at 8 µg/mL
[14] = molecular target: T1, Lanosterol 14-alpha demethylase; assay: Inhibition of CYP51 in Candida albicans ATCC SC5314 assessed as lanosterol content at 0.5 ug/ml by GS-MS analysis relative to total sterols; parameters: scale not given: the % may be the effect or the level left; conditions: at 0.5 µg/mL
Candida albicans [15] = assay: Antifungal activity against Candida albicans CPCC 400523 by broth microdilution method; type: functional; outline: as §2
[16] = molecular target: T1, Lanosterol 14-alpha demethylase; assay: Inhibition of CYP51 in Candida albicans ATCC SC5314 assessed as eburicol content at 2 ug/ml by GS-MS analysis relative to total sterols (reference value: 0.4%); parameters: scale not given: the % may be the effect or the level left; conditions: at 2 µg/mL
[17] = molecular target: T1, Lanosterol 14-alpha demethylase; assay: Inhibition of CYP51 in Candida albicans ATCC SC5314 assessed as increase in lanosterol content by GS-MS analysis
Aspergillus fumigatus = assay: Antifungal activity against Aspergillus fumigatus GIM 3.524 by broth microdilution method; type: functional; outline: as §2
Candida albicans [18] = assay: Antifungal activity against Candida albicans ATCC SC5314 by broth microdilution method; type: functional; outline: as §2
Candida albicans [19] = assay: Antifungal activity against fluconazole-resistant Candida albicans strain 103 by broth microdilution method; type: functional; outline: as §3
[20] = molecular target: T1, Lanosterol 14-alpha demethylase; assay: Inhibition of CYP51 in Candida albicans ATCC SC5314 assessed as 4,4-dimethyl zymosterol content at 8 ug/ml by GS-MS analysis relative to total sterols; parameters: scale not given: the % may be the effect or the level left; outline: as §1
[21] = molecular target: T1, Lanosterol 14-alpha demethylase; assay: Inhibition of CYP51 in Candida albicans ATCC SC5314 assessed as lanosterol content at 0.125 ug/ml by GS-MS analysis relative to total sterols; parameters: scale not given: the % may be the effect or the level left
Candida tropicalis = assay: Antifungal activity against Candida tropicalis cgmcc 2.3739 by broth microdilution method; type: functional; outline: as §2
[22] = molecular target: T1, Lanosterol 14-alpha demethylase; assay: Inhibition of CYP51 in Candida albicans ATCC SC5314 assessed as obtusifoliol content at 0.03125 ug/ml by GS-MS analysis relative to total sterols (reference value: 0.6%); parameters: scale not given: the % may be the effect or the level left
[23] = molecular target: T1, Lanosterol 14-alpha demethylase; assay: Inhibition of CYP51 in Candida albicans ATCC SC5314 assessed as eburicol content at 0.5 ug/ml by GS-MS analysis relative to total sterols (reference value: 0.4%); parameters: scale not given: the % may be the effect or the level left; conditions: at 0.5 µg/mL
[24] = molecular target: T1, Lanosterol 14-alpha demethylase; assay: Inhibition of CYP51 in Candida albicans ATCC SC5314 assessed as obtusifoliol content at 0.5 ug/ml by GS-MS analysis relative to total sterols (reference value: 0.6%); parameters: scale not given: the % may be the effect or the level left; conditions: at 0.5 µg/mL
[25] = molecular target: T1, Lanosterol 14-alpha demethylase; assay: Inhibition of CYP51 in Candida albicans ATCC SC5314 assessed as obtusifoliol content at 0.125 ug/ml by GS-MS analysis relative to total sterols (reference value: 0.6%); parameters: scale not given: the % may be the effect or the level left
[26] = molecular target: T1, Lanosterol 14-alpha demethylase; assay: Inhibition of CYP51 in Candida albicans ATCC SC5314 assessed as ergosterol content at 2 ug/ml by GS-MS analysis relative to total sterols (reference value: 98.7%); parameters: scale not given: the % may be the effect or the level left; conditions: at 2 µg/mL
[27] = molecular target: T1, Lanosterol 14-alpha demethylase; assay: Inhibition of CYP51 in Candida albicans ATCC SC5314 assessed as obtusifoliol content at 8 ug/ml by GS-MS analysis relative to total sterols (reference value: 0.6%); parameters: scale not given: the % may be the effect or the level left; conditions: at 8 µg/mL
[28] = molecular target: T1, Lanosterol 14-alpha demethylase; assay: Inhibition of CYP51 in Candida albicans ATCC SC5314 assessed as decrease in ergosterol content by GS-MS analysis
[29] = Metabolic stability in human plasma assessed as parent compound remaining at 120 mins; type: ADME, cell-free; conditions: read-out: Stability
[30] = Metabolic stability in human plasma assessed as parent compound remaining at 60 mins; type: ADME, cell-free; conditions: read-out: Stability

T1 sequence (P10613 whole entry): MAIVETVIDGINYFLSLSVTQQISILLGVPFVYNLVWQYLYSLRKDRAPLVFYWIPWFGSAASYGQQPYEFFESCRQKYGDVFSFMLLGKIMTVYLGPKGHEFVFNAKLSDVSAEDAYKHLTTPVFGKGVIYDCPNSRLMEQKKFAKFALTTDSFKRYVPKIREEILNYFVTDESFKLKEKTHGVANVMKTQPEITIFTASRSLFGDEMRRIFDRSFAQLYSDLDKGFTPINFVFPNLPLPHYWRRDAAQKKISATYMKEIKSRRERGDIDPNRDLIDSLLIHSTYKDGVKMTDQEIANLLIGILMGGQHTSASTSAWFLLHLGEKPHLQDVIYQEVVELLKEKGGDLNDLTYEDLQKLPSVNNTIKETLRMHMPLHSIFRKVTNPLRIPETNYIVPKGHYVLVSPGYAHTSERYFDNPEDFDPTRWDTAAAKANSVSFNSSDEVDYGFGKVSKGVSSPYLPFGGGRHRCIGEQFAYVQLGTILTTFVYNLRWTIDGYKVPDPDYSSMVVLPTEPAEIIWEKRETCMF

| Structure (SMILES) | Activity [2] | Activity [3] | Activity [4] | Activity [5] | Activity [6] | Activity [7] | inhibition (INH) [8] | Activity [9] | MIC (Cryptococcus neoformans) | Activity [10] | MIC (Candida albicans [11]) | Activity [12] | Activity [13] | Activity [14] | MIC (Candida albicans [15]) | Activity [16] | inhibition (INH) [17] | MIC (Aspergillus fumigatus) | MIC (Candida albicans [18]) | MIC (Candida albicans [19]) | also measured |
| --- | --- | --- | --- | --- | --- | --- | --- | --- | --- | --- | --- | --- | --- | --- | --- | --- | --- | --- | --- | --- | --- |
| OC(Cn1cncn1)(Cn1cncn1)c1ccc(F)cc1F [FLUCONAZOLE] | 23% | 88.7% | 37.2% | 95.6% | 16.1% | 0.8% | Dose-dependent effect | 2% | 4 µg/mL (≈ 13.1 µM) | 1.7% | > 64 µg/mL | 81.4% | 34.8% | 4.5% | 2 µg/mL (≈ 6.53 µM) | 27% | Dose-dependent effect | 16 µg/mL (≈ 52.2 µM) | 1 µg/mL (≈ 3.27 µM) | > 64 µg/mL | Activity [1]: 15.7%; Activity [20]: 13%; Activity [21]: 0.4%; MIC (Candida tropicalis): 0.25 µg/mL (≈ 0.816 µM); Activity [22]: 3.6%; Activity [23]: 7.2%; Activity [24]: 6.9%; Activity [25]: 8.9%; Activity [26]: 18.2%; Activity [27]: 13.3%; inhibition (INH) [28]: Dose-dependent effect |
| CC(C)OC(=O)[C@H](Cn1ccnc1)NC(=O)c1cc(-c2ccccc2F)on1 | 22% | 85.9% | 63.7% | 93.9% | 9.2% | 1.7% | Dose-dependent effect | 4.9% | 0.5 µg/mL (≈ 1.29 µM) | 0.7% | 1 µg/mL (≈ 2.59 µM) | 30.8% | 26.7% | 16.7% | 0.25 µg/mL (≈ 0.647 µM) | 63.3% | Dose-dependent effect | 4 µg/mL (≈ 10.4 µM) | 0.0625 µg/mL (≈ 0.162 µM) | 1 µg/mL (≈ 2.59 µM) | remaining at 2 h [29]: 91.8%; remaining at 1 h [30]: 95.3%; Activity [21]: 2.2%; MIC (Candida tropicalis): 0.0312 µg/mL (≈ 0.0809 µM); Activity [22]: 4.3%; Activity [23]: 45.6%; Activity [24]: 6.9%; Activity [25]: 6.9%; Activity [26]: 5.4%; Activity [27]: 8.9%; inhibition (INH) [28]: Dose-dependent effect |

From ChEMBL document CHEMBL4118063, “Design, synthesis and evaluation of aromatic heterocyclic derivatives as potent antifungal agents” (Eur J Med Chem, 2017)
